According to ChEMBL document CHEMBL3244400, “Synthesis of 3,4-dihydro-4-oxothieno[2,3-d]pyrimidine-2-carboxylates, a new series of orally active antiallergy agents” (J Med Chem, 1979):
The source made the active and inactive calls. No cut-off for these calls is given here.

Key:
Rattus norvegicus [1] = experiment: Inhibition of egg albumin-induced allergic bronchospasm in sensitized, spontaneously breathing and anesthesized Harlan-Wistar rat assessed as inhibition of control allergic hypotension response at 0.39 mg/kg administered intraduodenally 15 min prior to antigen challenge; format: functional; settings: route intraduodenal
In short: (§1)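 Male Harlan-Wistar rats (225–275 g) were sensitized with EA im (1 mg/rat) plus pertussis vaccine ip. After 13–15 days they were urethane-anesthetized (1.5 g/kg ip). Drug was given intraduodenally in methocel or iv in saline, then EA 2 mg/rat iv. Pulmonary ventilation pressure and mean arterial pressure were recorded. Individual responses were compared with a separate vehicle-control group mean; 4–15 rats/group.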

Rattus norvegicus [2] = experiment: Inhibition of egg albumin-induced allergic bronchospasm in sensitized, spontaneously breathing and anesthesized Harlan-Wistar rat assessed as inhibition of control allergic bronchospasm response at 3.125 mg/kg administered intraduodenally 15 min prior to antigen challenge; format: functional; settings: route intraduodenal; in short: as §1
Mast cell [3] = experiment: Inhibition of histamine release in Sprague-Dawley rat peritoneal mast cells at 1.25 uM after 10 mins by fluorimetry relative to control; format: functional
In short: (§2)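 Peritoneal lavage cells from male Sprague–Dawley rats (200–300 g) were sensitized for 2 h at 37 °C in rat anti-EA serum with heparin. Cells were resuspended in buffered HBSS and challenged with EA. Drug was added together with antigen. After 10 min incubation, histamine was measured fluorimetrically. % inhibition was calculated versus release without drug.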

Rattus norvegicus [4] = experiment: Inhibition of egg albumin-induced allergic bronchospasm in sensitized, spontaneously breathing and anesthesized Harlan-Wistar rat assessed as drop in mean arterial blood pressure at 0.39 mg/kg administered intraduodenally 15 min prior to antigen challenge (reference value: 46.3 +/- 3.5 %); format: functional; settings: route intraduodenal; in short: as §1
Rattus norvegicus [5] = experiment: Antiallergic activity against egg albumin-induced anaphylaxis in po dosed sensitized rat compound administered 15 mins prior to antigen challenge as single dose by passive cutaneous anaphylaxis test; format: functional
In short: (§3)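 Male Sprague–Dawley or Wistar rats (100–150 g) were passively sensitized by two intradermal dilutions of rat anti-egg-albumin serum, which was mainly IgE and raised with EA im (10 mg/kg) plus killed pertussis vaccine iv. After 48 h, drug or vehicle was given. Rats were then challenged iv with EA plus Evans Blue (25 mg/kg each). Spot diameter was read 20–30 min later; ≥5 rats/compound. % inhibition was calculated versus control mean diameter.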

Rattus norvegicus [6] = experiment: Inhibition of egg albumin-induced allergic bronchospasm in sensitized, spontaneously breathing and anesthesized Harlan-Wistar rat assessed as inhibition of control allergic hypotension response compound administered intraduodenally 15 min prior to antigen challenge; format: functional; settings: in the assay text read “bronchospasm response” for “hypotension response”; in short: as §1
Mast cell [7] = experiment: Inhibition of histamine release in Sprague-Dawley rat peritoneal mast cells at 5 uM after 10 mins by fluorimetry relative to control; format: functional; in short: as §2
Rattus norvegicus [8] = experiment: Inhibition of egg albumin-induced allergic bronchospasm in sensitized, spontaneously breathing and anesthesized Harlan-Wistar rat assessed as inhibition of control allergic hypotension response at 0.78 mg/kg administered intraduodenally 15 min prior to antigen challenge; format: functional; settings: route intraduodenal; in short: as §1
Rattus norvegicus [9] = experiment: Inhibition of egg albumin-induced allergic bronchospasm in sensitized, spontaneously breathing and anesthesized Harlan-Wistar rat assessed as drop in pulmonary arterial blood pressure at 0.78 mg/kg administered intraduodenally 15 min prior to antigen challenge (reference value: 32.2 +/- 4.7 %); format: functional; settings: route intraduodenal; in short: as §1
Rattus norvegicus [10] = experiment: Inhibition of egg albumin-induced allergic bronchospasm in sensitized, spontaneously breathing and anesthesized Harlan-Wistar rat assessed as inhibition of control allergic bronchospasm response compound administered intraduodenally 15 min prior to antigen challenge; format: functional; in short: as §1
Rattus norvegicus [11] = experiment: Inhibition of egg albumin-induced allergic bronchospasm in sensitized, spontaneously breathing and anesthesized Harlan-Wistar rat assessed as drop in mean arterial blood pressure at 3.125 mg/kg administered intraduodenally 15 min prior to antigen challenge (reference value: 46.3 +/- 3.5 %); format: functional; settings: route intraduodenal; in short: as §1
Rattus norvegicus [12] = experiment: Inhibition of egg albumin-induced allergic bronchospasm in sensitized, spontaneously breathing and anesthesized Harlan-Wistar rat assessed as drop in mean arterial blood pressure at 0.78 mg/kg administered intraduodenally 15 min prior to antigen challenge (reference value: 46.3 +/- 3.5 %); format: functional; settings: route intraduodenal; in short: as §1
Rattus norvegicus [13] = experiment: Inhibition of egg albumin-induced allergic bronchospasm in sensitized, spontaneously breathing and anesthesized Harlan-Wistar rat assessed as drop in pulmonary arterial blood pressure at 0.39 mg/kg administered intraduodenally 15 min prior to antigen challenge (reference value: 32.2 +/- 4.7 %); format: functional; settings: route intraduodenal; in short: as §1
Rattus norvegicus [14] = experiment: Inhibition of egg albumin-induced allergic bronchospasm in sensitized, spontaneously breathing and anesthesized Harlan-Wistar rat assessed as drop in pulmonary arterial blood pressure at 3.125 mg/kg administered intraduodenally 15 min prior to antigen challenge (reference value: 32.2 +/- 4.7 %); format: functional; settings: route intraduodenal; in short: as §1
Mast cell [15] = experiment: Inhibition of histamine release in Sprague-Dawley rat peritoneal mast cells at 20 uM after 10 mins by fluorimetry relative to control; format: functional; in short: as §2
Rattus norvegicus [16] = experiment: Inhibition of egg albumin-induced allergic bronchospasm in sensitized, spontaneously breathing and anesthesized Harlan-Wistar rat assessed as inhibition of control allergic bronchospasm response at 0.78 mg/kg administered intraduodenally 15 min prior to antigen challenge; format: functional; settings: route intraduodenal; in short: as §1
Plasma = experiment: Drug metabolism in Sprague-Dawley rat plasma assessed as sodium 2-carboxy-6-ethyl-4a,7a-dihydrothieno[2,3-d]pyrimidin-4-olate formation at 50 mg/kg, po; format: ADME, organism-based; set-up: dose 50 mg/kg, route oral; settings: in vivo
In short: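 Mature Sprague–Dawley rats (150–200 g) were fasted overnight and given a single 50 mg/kg oral dose. Blood was taken at 0.5–6 h, two rats per time point. Plasma (1 mL) was acidified to pH 1–2 and extracted twice with CHCl₃. The dried residue was taken up in methanol and quantified by reverse-phase C-18 HPLC.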

Rattus norvegicus [17] = experiment: Inhibition of egg albumin-induced allergic bronchospasm in sensitized, spontaneously breathing and anesthesized Harlan-Wistar rat assessed as inhibition of control allergic bronchospasm response at 0.39 mg/kg administered intraduodenally 15 min prior to antigen challenge; format: functional; settings: route intraduodenal; in short: as §1
Rattus norvegicus [18] = experiment: Antiallergic activity against egg albumin-induced anaphylaxis in sensitized rat at 30 mg/kg, po administered 15 mins prior to antigen challenge as single dose measured up to 4 hrs by passive cutaneous anaphylaxis test; format: functional, organism-based; set-up: dose 30 mg/kg; in short: as §3
Rattus norvegicus [19] = experiment: Inhibition of egg albumin-induced allergic bronchospasm in sensitized, spontaneously breathing and anesthesized Harlan-Wistar rat assessed as inhibition of control allergic hypotension response at 3.125 mg/kg administered intraduodenally 15 min prior to antigen challenge; format: functional; settings: route intraduodenal; in short: as §1
Rattus norvegicus [20] = experiment: Antiallergic activity against egg albumin-induced anaphylaxis in sensitized rat at 5 mg/kg, po administered 15 mins prior to antigen challenge as single dose measured up to 4 hrs by passive cutaneous anaphylaxis test; format: functional, organism-based; set-up: dose 5 mg/kg; in short: as §3
Rattus norvegicus [21] = experiment: Antiallergic activity against egg albumin-induced anaphylaxis in sensitized rat at 25 mg/kg, po administered 15 mins prior to antigen challenge as single dose measured up to 4 hrs by passive cutaneous anaphylaxis test; format: functional, organism-based; set-up: dose 25 mg/kg; in short: as §3
Rattus norvegicus [22] = experiment: Antiallergic activity against egg albumin-induced anaphylaxis in iv dosed sensitized rat compound administered 15 mins prior to antigen challenge as single dose by passive cutaneous anaphylaxis test; format: functional; in short: as §3
Rattus norvegicus [23] = experiment: Antiallergic activity against egg albumin-induced anaphylaxis in sensitized rat at 50 mg/kg, po administered 15 mins prior to antigen challenge as single dose measured up to 4 hrs by passive cutaneous anaphylaxis test; format: functional, organism-based; set-up: dose 50 mg/kg; in short: as §3
Rattus norvegicus [24] = experiment: Antiallergic activity against egg albumin-induced anaphylaxis in sensitized rat at 10 mg/kg, po administered 15 mins prior to antigen challenge as single dose measured up to 4 hrs by passive cutaneous anaphylaxis test; format: functional, organism-based; set-up: dose 10 mg/kg; in short: as §3

SMILES: CCOC(=O)c1nc2sc(CC)cc2c(=O)[nH]1
- inhibition in vivo at 0.39 mg/kg (Rattus norvegicus [1]): 2.7%
- inhibition in vivo at 3.125 mg/kg (Rattus norvegicus [2]): 53.6%
- inhibition at 1.25 µM (Mast cell [3]): 19%
- inhibition in vivo at 0.39 mg/kg (Rattus norvegicus [4]): 48.7%
- ED50 (Rattus norvegicus [5]): 2.4 mg/kg
- inhibition (Rattus norvegicus [6]): Dose-dependent effect
- ED50 (Rattus norvegicus [6]; intraduodenal): 1 mg/kg
- inhibition at 5 µM (Mast cell [7]): 55%
- inhibition in vivo at 0.78 mg/kg (Rattus norvegicus [8]): 5.2%
- inhibition in vivo at 0.78 mg/kg (Rattus norvegicus [9]): 29.2%
- inhibition (Rattus norvegicus [10]): Dose-dependent effect
- ED50 (Rattus norvegicus [10]; intraduodenal): 1 mg/kg
- inhibition in vivo at 3.125 mg/kg (Rattus norvegicus [11]): 42.4%
- inhibition in vivo at 0.78 mg/kg (Rattus norvegicus [12]): 51.8%
- inhibition in vivo at 0.39 mg/kg (Rattus norvegicus [13]): 48.8%
- inhibition in vivo at 3.125 mg/kg (Rattus norvegicus [14]): 17.1%
- inhibition at 20 µM (Mast cell [15]): 82%
- inhibition in vivo at 0.78 mg/kg (Rattus norvegicus [16]): 27.8%
- Drug metabolism (Plasma): metabolite_detected
- inhibition in vivo at 0.39 mg/kg (Rattus norvegicus [17]): 4.3%
- Activity (Rattus norvegicus [18]): Active
- inhibition in vivo at 3.125 mg/kg (Rattus norvegicus [19]): 18.9%

SMILES: Cc1csc2nc(C(=O)[O-])nc([O-])c12.O.[Na+].[Na+]
- ED50 (Rattus norvegicus [5]): 50 mg/kg

SMILES: CCOC(=O)c1nc2sc(C(C)=O)c(C)c2c(=O)o1
- Activity (Rattus norvegicus [20]): inactive

SMILES: CCOC(=O)c1nc2sc(CC)cc2c(=O)o1
- ED50 (Rattus norvegicus [5]): 34.4 mg/kg

SMILES: CCOC(=O)c1nc2sc(C(C)C)cc2c(=O)o1
- ED50 (Rattus norvegicus [5]): > 10 mg/kg

SMILES: CCCCCCc1cc2c(=O)[nH]c(C(=O)OCC)nc2s1
- ED50 (Rattus norvegicus [5]): > 5 mg/kg

SMILES: CCOC(=O)c1nc2sc(CC(C)C)c(C)c2c(=O)[nH]1
- ED50 (Rattus norvegicus [5]): 8.1 mg/kg

SMILES: CCc1sc2nc(C(=O)O)nc(O)c2c1N
- Activity (Rattus norvegicus [21]): inactive

SMILES: CCCCCCc1sc2nc(C(=O)OCC)[nH]c(=O)c2c1C
- ED50 (Rattus norvegicus [5]): 50 mg/kg

SMILES: CCOC(=O)c1nc2sccc2c(=O)[nH]1
- ED50 (Rattus norvegicus [5]): > 25 mg/kg

SMILES: CCOC(=O)c1nc2sc(C(C)C)cc2c(=O)[nH]1
- ED50 (Rattus norvegicus [5]): 17.9 mg/kg

SMILES: CCOC(=O)c1nc2sc(CC(C)C)c(C)c2c(=O)o1
- Activity (Rattus norvegicus [20]): inactive

SMILES: CCOC(=O)C(=O)Nc1sccc1C(N)=O
- ED50 (Rattus norvegicus [22]): 0.2 mg/kg
- ED50 (Rattus norvegicus [5]): 4.5 mg/kg
- Activity (Rattus norvegicus [18]): Active

SMILES: CCOC(=O)c1nc2sc(CC)c(N)c2c(=O)[nH]1
- ED50 (Rattus norvegicus [5]): 10 mg/kg

SMILES: CCOC(=O)c1nc2sc(CC)c(C)c2c(=O)[nH]1
- ED50 (Rattus norvegicus [5]): 11.3 mg/kg

SMILES: CCOC(=O)c1nc2sc(C(C)=O)c(C)c2c(=O)[nH]1
- ED50 (Rattus norvegicus [5]): 25 mg/kg

SMILES: CC(=O)c1sc2nc(C(=O)O)nc(O)c2c1C
- Activity (Rattus norvegicus [23]): inactive

SMILES: CCOC(=O)c1nc2sc(CC)c(I)c2c(=O)[nH]1
- ED50 (Rattus norvegicus [5]): 8.1 mg/kg

SMILES: CCCCCCc1cc2c(=O)oc(C(=O)OCC)nc2s1
- Activity (Rattus norvegicus [24]): inactive

SMILES: CCOC(=O)c1nc2sc(N)c(C)c2c(=O)[nH]1
- ED50 (Rattus norvegicus [5]): < 50 mg/kg

SMILES: CC(C)c1cc2c([O-])nc(C(=O)[O-])nc2s1.O.[Na+].[Na+]
- ED50 (Rattus norvegicus [22]): 1 mg/kg
- ED50 (Rattus norvegicus [5]): > 10 mg/kg

SMILES: CCc1cc2c([O-])nc(C(=O)[O-])nc2s1.O.[Na+].[Na+]
- inhibition at 1.25 µM (Mast cell [3]): 22%
- ED50 (Rattus norvegicus [22]): 1.2 mg/kg
- ED50 (Rattus norvegicus [5]): 13 mg/kg
- inhibition at 5 µM (Mast cell [7]): 51%
- inhibition at 20 µM (Mast cell [15]): 73%

SMILES: O.O=C([O-])c1nc([O-])c2c3c(sc2n1)CCCC3.[Na+].[Na+]
- ED50 (Rattus norvegicus [5]): 50 mg/kg

SMILES: CCOC(=O)c1nc2scc(C)c2c(=O)[nH]1
- ED50 (Rattus norvegicus [5]): 50 mg/kg

SMILES: CCCCCCc1sc2nc(C(=O)OCC)oc(=O)c2c1C
- ED50 (Rattus norvegicus [5]): 8.2 mg/kg

SMILES: Cc1c(CC(C)C)sc2nc(C(=O)O)[nH]c(=O)c12
- Activity (Rattus norvegicus [18]): Active

SMILES: Cc1c(CC(C)C)sc2nc(C(=O)[O-])nc([O-])c12.O.[K+].[K+]
- ED50 (Rattus norvegicus [22]): 0.14 mg/kg
- ED50 (Rattus norvegicus [5]): 2.7 mg/kg

SMILES: CCOC(=O)c1nc2sc(CC)c(C)c2c(=O)o1
- Activity (Rattus norvegicus [20]): inactive

SMILES: CCc1sc2nc(C(=O)[O-])nc([O-])c2c1C.O.[Na+].[Na+]
- ED50 (Rattus norvegicus [5]): 10 mg/kg

SMILES: CCCCCCc1cc2c([O-])nc(C(=O)[O-])nc2s1.O.[Na+].[Na+]
- ED50 (Rattus norvegicus [5]): 17.7 mg/kg
